Measured values reported in ChEMBL document CHEMBL1125267, “Linear discriminant and multiple regression analyses of anticoccidial triazines” (1991).

Experiment: Minimum effective concentration (MEC) value was determined as a measure of anti-coccidial activity (MEC is expressed as mmol/kg of feed).
Format: functional
Summary of the method: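 Dietary activity was graded by the lowest effective feed level, originally in ppm and converted to mmol/kg of feed. Where MEC was only bounded (>250 ppm or >500 ppm), it was assigned the next higher feed level.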

| Structure (SMILES) | MEC [p.p.m.] |
| --- | --- |
| Cc1cc(-n2ncc(=O)[nH]c2=O)cc(C)c1S(=O)(=O)N1CCOCC1 | 15 |
| Cc1cc(-n2ncc(=O)[nH]c2=O)cc(C)c1S(=O)(=O)c1ccc(Cl)cc1 | 1 |
| CSc1ccc(Oc2ccc(-n3ncc(=O)[nH]c3=O)cc2Cl)cc1 | 3.8 |
| Cc1cc(-n2ncc(=O)[nH]c2=O)cc(Cl)c1Oc1ccc(C(C)O)cc1 (centres undefined) | 2 |
| CSc1ccc(Oc2ccc(-n3ncc(=O)[nH]c3=O)cc2C)cc1 | 2 |
| CSc1ccc(Oc2c(C)cc(-n3ncc(=O)[nH]c3=O)cc2C)cc1 | 2 |
| Cc1cc(-n2ncc(=O)[nH]c2=O)cc(Cl)c1S(=O)(=O)c1ccc(Cl)cc1 | 8 |
| Cc1cc(-n2ncc(=O)[nH]c2=O)ccc1C(O)c1ccccc1 (centres undefined) | 30 |
| CS(=O)(=O)c1ccc(-n2ncc(=O)[nH]c2=O)cc1 | 500 |
| O=c1cnn(-c2ccc(Oc3ccc4cc(Br)ccc4c3)c(Cl)c2)c(=O)[nH]1 | 7.5 |
| N#CC(c1ccc(Cl)cc1)c1c(Cl)cc(-n2ncc(=O)[nH]c2=O)cc1Cl (centres undefined) [DICLAZURIL] | 0.1 |
| Cc1cc(-n2ncc(=O)[nH]c2=O)ccc1Oc1ccc(Cl)cc1 | 60 |
| Cc1cc(-n2ncc(=O)[nH]c2=O)cc(C)c1[S+]([O-])c1ccc(Cl)cc1 (centres undefined) | 1 |
| O=c1cnn(-c2ccc(Oc3ccc(I)cc3)c(Cl)c2)c(=O)[nH]1 | 7.5 |
| O=c1cnn(-c2cccc(Cl)c2)c(=O)[nH]1 | 125 |
| O=c1cnn(-c2ccc(S(=O)(=O)c3ccc(Cl)cc3)cc2)c(=O)[nH]1 | 4 |
| CC(=O)c1ccc(Oc2c(C)cc(-n3ncc(=O)[nH]c3=O)cc2Cl)cc1 | 2 |
| CSc1ccc(Oc2c(C)cc(-n3ncc(=O)[nH]c3=O)cc2C)cc1C | 2 |
| O=c1cnn(-c2ccc(Sc3ccc4ccccc4c3)c(Cl)c2)c(=O)[nH]1 | 125 |
| Cc1cc(-n2ncc(=O)[nH]c2=O)cc(Cl)c1Oc1ccc(Cl)cc1 | 3.8 |
| COc1cc(OC)cc(-n2ncc(=O)[nH]c2=O)c1 | 500 |
| O=c1cnn(-c2ccc(Sc3ccc(Cl)cc3)c(Cl)c2)c(=O)[nH]1 | 2 |
| Cc1cc(-n2ncc(=O)[nH]c2=O)cc(C)c1Sc1ccc(Cl)cc1 [TIAZURIL] | 0.5 |
| Cc1cc(Cl)cc(-n2ncc(=O)[nH]c2=O)c1 | 15 |
| O=c1cnn(-c2ccc(S(=O)(=O)c3ccc(Br)cc3)cc2)c(=O)[nH]1 | 8 |
| O=c1cnn(-c2ccc([N+](=O)[O-])cc2)c(=O)[nH]1 | 250 |
| O=c1cnn(-c2cc(Cl)c(S(=O)(=O)N3CCOCC3)c(Cl)c2)c(=O)[nH]1 | 30 |

| Structure (SMILES) | MEC [p.p.m.] |
| --- | --- |
| CC(=O)c1ccc(Sc2c(C)cc(-n3ncc(=O)[nH]c3=O)cc2Cl)cc1 | 0.25 |
| O=c1cnn(-c2cccc(C(F)(F)F)c2)c(=O)[nH]1 | 30 |
| O=c1cnn(-c2ccc(Oc3ccccc3)cc2)c(=O)[nH]1 | 500 |
| O=c1cnn(-c2cc(Cl)cc(Cl)c2)c(=O)[nH]1 | 4 |
| COc1c(Cl)cc(-n2ncc(=O)[nH]c2=O)cc1Cl | 250 |
| O=c1cnn(-c2ccc(Oc3ccc(Cl)cc3Cl)c(Cl)c2)c(=O)[nH]1 | 7.5 |
| O=c1cnn(-c2ccc(S(=O)(=O)N3CCOCC3)c(Cl)c2)c(=O)[nH]1 | 30 |
| O=c1cnn(-c2ccc(F)c(C(F)(F)F)c2)c(=O)[nH]1 | 15 |
| O=c1cnn(-c2ccc(C(O)c3ccc(Cl)cc3)c(Cl)c2)c(=O)[nH]1 (centres undefined) | 2 |
| O=c1cnn(-c2ccccc2)c(=O)[nH]1 | 500 |
| Cc1cc(-n2ncc(=O)[nH]c2=O)ccc1Oc1ccc(S(C)(=O)=O)cc1 | 4 |
| Cc1cc(-n2ncc(=O)[nH]c2=O)ccc1Oc1ccc(Br)cc1 | 7.5 |
| O=c1cnn(-c2cc(Cl)c(Sc3ccc(Cl)cc3)c(Cl)c2)c(=O)[nH]1 | 0.2 |
| CCN(C)S(=O)(=O)c1ccc(Oc2c(C)cc(-n3ncc(=O)[nH]c3=O)cc2Cl)c(Cl)c1 | 3.8 |
| O=c1cnn(-c2ccc(S(=O)(=O)c3ccccc3)cc2)c(=O)[nH]1 | 30 |
| Cc1cc(C)cc(-n2ncc(=O)[nH]c2=O)c1 | 30 |
| O=C(c1ccc(Cl)cc1)c1c(Cl)cc(-n2ncc(=O)[nH]c2=O)cc1Cl | 0.5 |
| O=c1cnn(-c2cc(Cl)c(S(=O)(=O)c3ccc(Cl)cc3)c(Cl)c2)c(=O)[nH]1 | 0.5 |
| O=c1cnn(-c2ccc(Br)c(C(F)(F)F)c2)c(=O)[nH]1 | 15 |
| O=c1cnn(-c2ccc(Cc3ccc(Cl)cc3)c(Cl)c2)c(=O)[nH]1 | 8 |
| Cc1cc(-n2ncc(=O)[nH]c2=O)cc(Cl)c1Oc1ccc(S(=O)(=O)NC2CC2)cc1Cl | 15 |
| Cc1cc(-n2ncc(=O)[nH]c2=O)ccc1Oc1ccc(Cl)cc1Cl | 7.5 |
| N#Cc1cccc(-n2ncc(=O)[nH]c2=O)c1 | 30 |
| Cc1cc(-n2ncc(=O)[nH]c2=O)cc(Cl)c1Sc1ccc(Cl)cc1 | 0.2 |
| COc1cc(-n2ncc(=O)[nH]c2=O)cc(OC)c1OC | 1000 |
| O=c1cnn(-c2cc(Cl)c(Cc3ccc(Cl)cc3)c(Cl)c2)c(=O)[nH]1 | 0.25 |
| Cc1cc(-n2ncc(=O)[nH]c2=O)cc(C)c1C(=O)c1ccc(Cl)cc1 | 15 |
